# Columns and labels:
# [1] = Catalytic rate constant was determined; type: ADME
# [2] = target: T1, Thymidine kinase, cytosolic (Homo sapiens) (UniProt P04183); settings: herpes simplex virus
# T1 sequence (whole entry): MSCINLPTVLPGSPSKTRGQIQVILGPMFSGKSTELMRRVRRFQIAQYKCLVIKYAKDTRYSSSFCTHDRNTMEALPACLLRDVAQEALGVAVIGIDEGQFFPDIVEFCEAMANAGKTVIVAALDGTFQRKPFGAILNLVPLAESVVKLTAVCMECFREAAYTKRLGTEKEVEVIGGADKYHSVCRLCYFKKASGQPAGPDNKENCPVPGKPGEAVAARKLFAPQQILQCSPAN
# Human alphaherpesvirus 3 [3] = assay: Effective concentration of compound against Varicella-Zoster Virus (VZV); Range is 0.06-0.12 uM; type: functional, organism-based
# [4] = Cytotoxic concentration against non transfected osteosarcoma cells non transfected (MG-63-hTK1); type: functional
# In short: (§1)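 Osteosarcoma lines (143B-TK⁻ with 0.1 mg/mL 5-BrdU selection; MG-63-hTK1; 143B-TK⁺-HSV1-WT with HAT) grown in MEM/10% FCS. Seeded at 2 × 10³ (143B lines) or 1.5 × 10³ (MG-63) cells/well, exposed to five concentrations over 0.5–500 μM for 4.5 days at 37 °C/5% CO₂. XTT added for 9 h, A450 (ref 750 nm) read against untreated wells. Three independent series in triplicate.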
# [5] = Cytotoxic concentration against HSV-1 TK- transfected osteosarcoma cells; type: functional; settings: Human alphaherpesvirus 1; in short: as §1
# Homo sapiens [6] = organism: Homo sapiens; assay: Inhibitory concentration required to reduce HSV-2 induced cytopathogenic effect in human skin fibroblast; type: functional, organism-based
# Human alphaherpesvirus 2 = assay: Inhibitory concentration required to reduce HSV-2 induced cytopathogenic effect (CPE) by 50 % in HFF cells; type: functional, organism-based; settings: Human alphaherpesvirus 2, HFF
# Human alphaherpesvirus 1 = assay: Inhibitory concentration required to reduce HSV-1 induced cytopathogenic effect (CPE) by 50 % in HFF cells; type: functional, organism-based, herpes simplex virus; settings: Human alphaherpesvirus 1, HFF
# Homo sapiens [7] = organism: Homo sapiens; assay: Cytotoxic concentration that produces 50% growth inhibition of human skin fibroblast in CPE assay; type: functional
# Human alphaherpesvirus 3 [8] = assay: Effective concentration against TK- Varicella-Zoster Virus (VZV) 07/1 strain; type: functional, organism-based
# Human alphaherpesvirus 3 [9] = assay: Antiviral activity against OKA strain of thymidine kinase positive(TK+) Varicella-Zoster Virus (VZV); type: functional, organism-based
# [10] = Inhibitory activity against HSV-1-TK transfected osteosarcoma cells; type: functional; in short: as §1
# Human alphaherpesvirus 3 [11] = assay: Minimum cytotoxic concentration that causes alterations of VZV infected Osteosarcoma cell morphology; type: functional
# HFF [12] = assay: Cytotoxic concentration for 50% inhibition of cell growth of HSV-1 infected HFF cells determined by CPE assay; type: functional; settings: Homo sapiens
# Human alphaherpesvirus 3 [13] = assay: Effective concentration against TK+ Varicella-Zoster Virus (VZV) OKA strain; type: functional, organism-based
# [14] = test system: Thymidine kinase (Herpes simplex virus type 1); assay: Catalytic turnover constant against HSV-1 thymidine kinase
# [15] = Cytotoxic concentration that produces 50% inhibition of cell growth.; type: functional
# Human alphaherpesvirus 3 [16] = assay: Effective concentration against TK+ Varicella-Zoster Virus (VZV)YS strain; type: functional, organism-based
# Human alphaherpesvirus 3 [17] = assay: Cytotoxic concentration that causes growth inhibition of VZV infected Osteosarcoma cells; type: functional
# Human alphaherpesvirus 3 [18] = assay: Antiviral activity against YS/R strain of thymidine kinase negative(TK-) Varicella-Zoster Virus (VZV); type: functional, organism-based
# [19] = Cytotoxic concentration against HSV-1 TK-transfected osteosarcoma cells; type: functional; settings: Human alphaherpesvirus 1; in short: as §1
# [20] = Minimum cytotoxic concentration that causes microscopically detectable alterations of cell morphology; type: functional
# [21] = Inhibition constant against HSV-1 TK; type: functional, herpes simplex virus
# HFF [22] = assay: Cytotoxic concentration for 50% inhibition of cell growth of HSV-2 infected HFF cells determined by CPE assay; type: functional; settings: Homo sapiens
# Human alphaherpesvirus 3 [23] = assay: Antiviral activity against YS strain of thymidine kinase positive(TK+) Varicella-Zoster Virus (VZV); type: functional, organism-based
# Homo sapiens [24] = organism: Homo sapiens; assay: Inhibitory concentration required to reduce HSV-1 induced cytopathogenic effect (CPE) in human skin fibroblast; type: functional, organism-based
# Human alphaherpesvirus 3 [25] = assay: Antiviral activity against 07/1 strain of thymidine kinase negative (TK-) Varicella-Zoster Virus (VZV); type: functional, organism-based
# Human alphaherpesvirus 3 [26] = assay: Effective concentration against TK- Varicella-Zoster Virus (VZV) YS/R strain; type: functional, organism-based
structure (smiles),measurement,setting,value
Cc1cn([C@H]2C[C@H](O)[C@@H](CO)O2)c(=O)[nH]c1=O [DOXRIBTIMINE],k cat,[1],0.35 s⁻¹
same,k cat,[2],0.35 s⁻¹
O=c1[nH]c(=O)n([C@H]2C[C@@H](CO)[C@H](O)C2)cc1/C=C/Br,EC50,Human alphaherpesvirus 3 [3],0.12 µM
O=c1[nH]c(=O)n([C@H]2C[C@H](O)[C@]3(CO)C[C@H]23)cc1I,CC50,[4],300 µM
same,CC50,[5],> 500 µM
same,EC50,Homo sapiens [6],9.06 µM
same,EC50,Human alphaherpesvirus 2,9.06 µM
same,EC50,Human alphaherpesvirus 1,> 275 µM
same,CC50,Homo sapiens [7],> 275 µM
same,EC50,Human alphaherpesvirus 3 [8],> 5 µM
same,EC50,Human alphaherpesvirus 3 [9],0.16 µM
same,CC50,[10],25 µM
same,k cat,[1],0.14 s⁻¹
same,MCC,Human alphaherpesvirus 3 [11],> 5 µM
same,CC50,HFF [12],> 275 µM
same,EC50,Human alphaherpesvirus 3 [13],0.16 µM
same,k cat,[14],0.14 s⁻¹
same,CC50,[15],> 200 µM
same,EC50,Human alphaherpesvirus 3 [16],0.12 µM
same,CC50,Human alphaherpesvirus 3 [17],> 200 µM
same,EC50,Human alphaherpesvirus 3 [18],3 µM
same,CC50,[19],25 µM
same,MCC,[20],> 5 µM
same,Ki,[21],85.8 µM
same,CC50,HFF [22],> 275 µM
same,EC50,Human alphaherpesvirus 3 [23],0.12 µM
same,EC50,Homo sapiens [24],> 275 µM
same,EC50,Human alphaherpesvirus 3 [25],> 5 µM
same,EC50,Human alphaherpesvirus 3 [26],3 µM

# From ChEMBL document CHEMBL1144911, “Synthesis and biological evaluation of 5-substituted derivatives of the potent antiherpes agent (north)-methanocarbathymine” (J Med Chem, 2003)
